Assay outcomes from PubChem BioAssay.
L major viab: inhibitors of Leishmania major promastigote growth. Leishmania major promastigotes, resazurin fluorescence viability. inhibition, % at 10 µM. actives 9% (n = 200,000). AID 1063; in the data active means inhibition above about 50%;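 further: promastigotes grown with compound for 44 hours at 28 °C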
CHOP inhibitor: blocks CHOP induction under ER stress; CHO-K1 CHOP-promoter luciferase, tunicamycin-induced, 15-18 h; inhibition, % at 10 µM; actives 3.8% (n = 220,000); AID 2732;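 active means compounds that reduced the stress-induced luciferase reporter signal by more than about 70% of percent inhibition, limit read from the data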;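 further: 0% = tunicamycin plus vehicle and 100% = wells without tunicamycin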
Dynein transport: blocks dynein driven cargo transport along microtubules; 3617.4 mouse cells, GR-EGFP nuclear translocation imaging; test concentration mostly 20 µM; stimulated with dexamethasone, 1 µM; hits give low values; z-score, hits read low; actives 0.47% (n = 220,000);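 active means plate z-score of nuclear minus cytoplasmic receptor signal below a set negative limit, without overly bright fluorescence or cell loss, cut at about -3.5 in these data, passing the limit was not always enough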;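 further: z-score of nuclear minus cytoplasmic ring GR-EGFP intensity difference per well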
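Medium: Induction medium lacking tetracycline, stripped serum | Probe or stimulus: 1.0 µM final dexamethasone stimulus | Schedule: 48 h induction, then 1 h compound, then 30 min agonist, 37 °C | Signal: Automated 10x imaging of fixed Hoechst-stained cells | Evaluation: Per-cell GR-EGFP intensity, nucleus versus surrounding cytoplasmic ring, well-averaged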
bCat nuc transl: modulators of beta-catenin nuclear translocation; HeLa beta-catenin nuclear translocation, immunofluorescence imaging; nuclear translocation activity, % at 5 µM; actives 0.3% (n = 190,000);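 active means nuclear translocation activity above 50% at 5 µM, with a well cell count of 50 or more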;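 further: per-cell ratio of nuclear to cytoplasmic median beta-catenin stain intensity; plate controls were DMSO negative control for no effect and GSK-3 inhibitor IX positive control for full effect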
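Test system: human HeLa cells, native beta-catenin. Compound dosing: 5 µM primary single dose, 0.1% DMSO, 0.02–20 µM confirmation series. Incubation: compound exposure 24 h at 37°C. Detection: beta-catenin immunostaining with DAPI counterstain, 20x imaging, 6 fields/well. Read-out basis: Nuclear/cytoplasmic beta-catenin signal ratio, % activation.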
Autophagy mod: autophagy modulation, high-content screen | calls only at 10 µM (by protocol) | MEF GFP-LC3 puncta imaging; test concentration mostly 10 µM | actives 0.98% (n = 190,000);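 active means percentage of spot-positive cells more than 3 SD above its plate mean, without a fluorescence outlier flag or 80% toxicity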;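 further: spot-positive cell cutoff set from DMSO-treated cells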
MT stabilizer: microtubule stabilizers in HeLa cells. AID 2205. HeLa tubulin immunostaining HCS, 24 h; share of cells brighter than vehicle mean+2SD. % tubulin-high responders, % at 10 µM. actives 0.83% (n = 200,000);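 active means plate Z-score above 3 for both tubulin-high and condensed-nucleus cell shares, with cell loss under 80%, at 10 µM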;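 further: anti alpha tubulin signal scored within the nucleus-defined area of each cell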
CHOP inh conf: confirmation of CHOP induction inhibitors; shares compounds with CHOP inhibitor; CHO-CHOP promoter luciferase reporter, tunicamycin-induced, luminescence; inhibition, % at 10 µM; actives 45% (n = 2,100);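 active means mean of three repeat readings of reporter signal inhibition above a set limit, cut at about 70% in these data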;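 further: 0% = tunicamycin plus vehicle and 100% = wells lacking tunicamycin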
The depositor's hits bear a star. A selection: hits, their analogues and other compounds. The true share with any hit is near 12%.

`O=C(c1ccc(COc2ccc(Br)cc2)o1)N1N=C(C(F)F)CC1(O)C(F)F` (stereo unspecified) gave L major viab -3, CHOP inhibitor 108*, Dynein transport -0.45, bCat nuc transl 3, Autophagy mod inactive, MT stabilizer 3 and CHOP inh conf 21.
Screening O=C(Nc1ccc(C(O)(C(F)(F)F)C(F)(F)F)cc1)c1ccc(Cl)c([N+](=O)[O-])c1 returned L major viab 53*, CHOP inhibitor 107*, Dynein transport -0.92, bCat nuc transl -1, Autophagy mod inactive, MT stabilizer 3 and CHOP inh conf 117*.
O=C(Cc1ccccc1)NC(=S)Nc1cccc(C(F)(F)F)c1 was read as L major viab -2, CHOP inhibitor 108*, Dynein transport 1.3, bCat nuc transl -2, Autophagy mod inactive, MT stabilizer 2 and CHOP inh conf 102*.
Screening Cc1ccc(NC(=O)c2ccc(F)cc2F)cc1NS(C)(=O)=O returned CHOP inhibitor -16, Dynein transport 1.1 and bCat nuc transl -1.
`Cc1cc(C)cc(OCc2ccc(C(=O)O)o2)c1` gave L major viab -4, CHOP inhibitor 48, Dynein transport 1.2, Autophagy mod inactive and MT stabilizer 1.
Screening CCCOc1cccc(C(=O)NC(=S)Nc2ccc(N3CCN(C)CC3)cc2)c1 returned L major viab 0, CHOP inhibitor -48, Dynein transport 1.9, bCat nuc transl 1, Autophagy mod inactive and MT stabilizer 3.
CCOC(=O)c1c(NC(=O)CN2CCCc3ccccc32)sc(C)c1C was read as L major viab -1, CHOP inhibitor 52, Dynein transport 0.27, bCat nuc transl 0, Autophagy mod inactive and MT stabilizer 2.
`N#CC(Sc1ccccn1)c1ccc(Cl)cc1` (stereo unspecified) gave L major viab -3, CHOP inhibitor -5, Dynein transport 0.58, bCat nuc transl 0, Autophagy mod inactive and MT stabilizer 1.
Screening CCOC(=O)Cn1c(=NC(=O)c2nc3ccccc3s2)sc2cc(S(N)(=O)=O)ccc21 returned L major viab -8, CHOP inhibitor 103*, Dynein transport -0.4, bCat nuc transl -1, Autophagy mod inactive, MT stabilizer 3 and CHOP inh conf 18.
Screening CNCCCNCc1ccc(SC)cc1 returned L major viab -2, CHOP inhibitor 15, Dynein transport 0.34, Autophagy mod inactive and MT stabilizer 3.
Cc1cc(N=Nc2c(O)c3ccccc3[nH]c2=O)ccc1N=Nc1ccc(C(=O)N(C)C)cc1 was read as CHOP inhibitor 105*, Dynein transport -0.21, bCat nuc transl 0 and CHOP inh conf 18.
Screening O=C1NN=C(c2ccc(Cl)cc2)CC1c1cccc(Cl)c1 (stereo unspecified) returned L major viab 33, CHOP inhibitor 102*, Dynein transport -0.54, bCat nuc transl -4, Autophagy mod inactive, MT stabilizer 1 and CHOP inh conf 44.
Screening Cc1ccc(NC(=O)c2cc3ccccc3oc2=O)cc1S(=O)(=O)N(C)C returned L major viab -7, CHOP inhibitor 102*, Dynein transport 0.56, bCat nuc transl -3, Autophagy mod inactive, MT stabilizer 3 and CHOP inh conf 110*.
`CCOc1cccc(/C=C2/NC(=O)N(CC(=O)Nc3cccc(C)c3)C2=O)c1O` gave L major viab -3, CHOP inhibitor 104*, Dynein transport -0.13, bCat nuc transl -1, Autophagy mod inactive, MT stabilizer 2 and CHOP inh conf -58.
Screening O=C(Cn1c2[n+](c3ccc(C(F)(F)F)cc31)CCCCC2)c1ccc2c(c1)OCCO2 returned L major viab 15, CHOP inhibitor 13, Dynein transport -0.28, bCat nuc transl 0, Autophagy mod inactive and MT stabilizer 6.
Screening CN(CC(=O)OCC(N)=O)S(=O)(=O)c1ccc(Cl)cc1 returned L major viab 3, CHOP inhibitor 27, Dynein transport 0.85, bCat nuc transl -1, Autophagy mod inactive and MT stabilizer 3.
`CC(C)c1nnc(SCC(=O)N2CCc3ccccc32)n1N` gave L major viab 0, CHOP inhibitor 9, Dynein transport -0.11, bCat nuc transl 1, Autophagy mod inactive and MT stabilizer 5.
C#CC[N+]1(CC#Cc2cccc(C)c2)CCCCC1 was read as L major viab 9, CHOP inhibitor 9, Dynein transport 1.9, bCat nuc transl 1, Autophagy mod inactive and MT stabilizer 3.
`COc1cc(CNCc2ccccn2)ccc1OCc1ccc(Cl)cc1Cl` gave L major viab 99*, CHOP inhibitor 98*, Dynein transport -0.33, bCat nuc transl 2, Autophagy mod inactive, MT stabilizer 5 and CHOP inh conf 106*.
For O=C(Cn1c(=O)oc2cccnc21)Nc1ccccc1Oc1ccc(Cl)cc1Cl the results were CHOP inhibitor 14, Dynein transport -0.37 and bCat nuc transl 0.
CCOC(=O)C1(Cc2cccc(OC)c2)CCN(Cc2cccc(OC)c2OC)CC1 was read as L major viab 24, CHOP inhibitor 6, Dynein transport -0.042, bCat nuc transl 3, Autophagy mod inactive and MT stabilizer 4.
`N#C/C(=C/c1ccc(N2CCCCCC2)o1)c1cccc(F)c1` gave L major viab 20, CHOP inhibitor 104*, Dynein transport -2.7, bCat nuc transl 0, Autophagy mod active, MT stabilizer 2 and CHOP inh conf 28.
For COc1ccccc1NC(=S)N(CCCN(C)C)Cc1cc2cc3c(cc2[nH]c1=O)OCO3 the results were L major viab -6, CHOP inhibitor 50, Dynein transport -0.91, bCat nuc transl -2, Autophagy mod inactive and MT stabilizer 3.
For Cc1ccc(Cl)cc1NC(=O)CCC(=O)Nc1cc(Cl)ccc1C the results were L major viab -6, CHOP inhibitor 100*, Dynein transport 0.025, Autophagy mod inactive, MT stabilizer 2 and CHOP inh conf -15.
For FC(F)(F)c1nnc(-c2ccccc2)nc1Sc1ccc(Cl)cc1 the results were L major viab 31, CHOP inhibitor 114*, Dynein transport -2.6, bCat nuc transl -1, Autophagy mod inactive, MT stabilizer 2 and CHOP inh conf 119*.
Screening Fc1ccc2c(c1)C(c1ccncc1)=NNC(c1cccnc1)=N2 returned L major viab -1, CHOP inhibitor 6, Dynein transport -0.79, bCat nuc transl -1, Autophagy mod inactive and MT stabilizer 3.
Screening Cn1c(N2CCC(C(N)=O)CC2)nc2c1c(=O)n(Cc1ccc(Br)cc1)c(=O)n2C returned L major viab -3, Dynein transport -0.011, Autophagy mod inactive and MT stabilizer 3.
